From article PMC10585311 (Saudi Pharmaceutical Journal : SPJ, 2023)

How the values were obtained:
S. typhi = experiment: Disc diffusion antibacterial screening; type: cell-based, Salmonella typhi; conditions: S. typhi (G–ve)
Summary of the method: (§1)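 Disc diffusion on standard nutrient agar as the basal medium. Values are from triplicate experiments. Significance was set at p < 0.05.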

P. aeruginosa = experiment: Disc diffusion antibacterial screening; type: cell-based, Pseudomonas aeruginosa; conditions: P. aeruginosa (G–ve)
Summary of the method: as §1

Aspergillus niger = experiment: Mycelial growth inhibition, poisoned food technique; type: cell-based; conditions: in DMSO (20 μg/μL)
Aspergillus flavus = experiment: as above; type: cell-based; conditions: in DMSO (20 μg/μL)
brine shrimp nauplii = experiment: Brine shrimp lethality assay; type: in vivo; conditions: for percentage of dead shrimp (deaths): after 24 and 48 h
Summary of the method: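 Brine shrimp lethality assay. Test compounds were dissolved in DMSO and made up at four levels. Each vial held 5 mL NaCl solution and one of four sample levels (A–D: 4, 8, 16, 32). Each vial received 10 nauplii, with triplicate vials per level. Mortality was scored at each level and averaged as percent.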

tested bacteria = experiment: Disc diffusion antibacterial screening, overall statements; type: cell-based
Summary of the method: as §1

S. aureus = experiment: Disc diffusion antibacterial screening; type: cell-based; conditions: S. aureus (G + ve)
Summary of the method: as §1

E. coli = experiment: Disc diffusion antibacterial screening; type: cell-based, Escherichia coli; conditions: E. coli (G–ve)
Summary of the method: as §1

B. cereus = experiment: Disc diffusion antibacterial screening; type: cell-based, Bacillus cereus
Summary of the method: as §1

B. subtilis = experiment: Disc diffusion antibacterial screening; type: cell-based, Bacillus subtilis; conditions: B. subtilis (G + ve)
Summary of the method: as §1

Row | Compound | Diameter of Inhibition Zones (S. typhi) | Diameter of Inhibition Zones (P. aeruginosa) | Percent inhibition of fungal mycelial growth (Aspergillus niger) | Percent inhibition of fungal mycelial growth (Aspergillus flavus) | toxicity to brine shrimp (brine shrimp nauplii) | inhibitory activity (tested bacteria; tested gram-positive bacteria) | Diameter of Inhibition Zones (S. aureus) | Diameter of Inhibition Zones (E. coli) | zone of inhibition (B. cereus) | percentage of dead shrimp (deaths) (brine shrimp nauplii) | Diameter of Inhibition Zones (B. subtilis) | antibacterial activity (tested bacteria; all tested bacteria)
1 | Methyl 2,3,4-tri-O-lauryl-6-O-(triphenylmethyl)-α-D-glucopyranoside [Compound 3] | 10 ± 0.1 mm | *12 ± 0.3 mm | 46.62% | 41.30% | less toxic | did not show any inhibitory activity |  |  |  |  |  | 
2 | CO[C@H]1O[C@H](COC(c2ccccc2)(c2ccccc2)c2ccccc2)[C@@H](OC(=O)c2ccc(C(C)(C)C)cc2)[C@H](OC(=O)c2ccc(C(C)(C)C)cc2)[C@H]1OC(=O)c1ccc(C(C)(C)C)cc1 [Compound 5, Methyl 2,3,4-tri-O-(4-t-butylbenzoyl)-6-O-(triphenylmethyl)-α-D-glucopyranoside] | 10 ± 0.4 mm |  |  | *59.54 ± 0.14% |  |  | *17 ± 0.1 mm | *15 ± 0.2 mm | 17 ± 0.1 mm | 48.21% |  | 
3 | COc1ccc(C(=O)OC[C@H]2O[C@H](OC)[C@H](O)[C@@H](O)[C@@H]2O)cc1 [Compound 7, Methyl 6-O-(4-methoxybenzoyl)-α-D-glucopyranoside] |  |  | 48.40 ± 0.22% | 35.38 ± 0.32% |  |  | 10 ± 0.1 mm | 9 ± 0.4 mm |  |  | *12 ± 0.2 mm | 
4 | CO[C@H]1O[C@H](CO)[C@@H](O)[C@H](O)[C@H]1O [Compound 1, methyl α-D-glucopyranoside, reference compound] |  |  |  |  |  |  |  |  |  |  |  | did not show any antibacterial activity
5 | C[C@@H]1[C@H](O)[C@@H](C)/C=C/C=C/CC/C=C/C=C/C=C/C=C/C(O[C@H]2O[C@H](C)[C@@H](O)[C@H](N)[C@@H]2O)CC2O[C@](O)(CC(O)C(O)CCC(O)CC(O)CC(O)CC(=O)O[C@H]1C)CC(O)C2C(=O)O (stereo partly drawn) [Nystatin, reference compound] |  |  | **66.40 ± 0.05% | **63.10 ± 0.09% |  |  |  |  |  |  |  | 
6 | CCCCCCCCCCCC(=O)O[C@@H]1[C@@H](OC(=O)CCCCCCCCCCC)[C@@H](OC)O[C@H](COC(=O)c2ccc(OC)cc2)[C@H]1OC(=O)CCCCCCCCCCC [Compound 8, Methyl 2,3,4-tri-O-lauroyl-6-O-(4-methoxybenzoyl)-α-D-glucopyranoside] |  |  | *66.41 ± 0.37% | *63.31 ± 0.51% | less toxic |  | 11 ± 0.2 mm | 10 ± 0.1 mm |  |  | 9 ± 0.3 mm | 
7 | CO[C@H]1O[C@H](COC(c2ccccc2)(c2ccccc2)c2ccccc2)[C@@H](O)[C@H](O)[C@H]1O [Compound 2, Methyl 6-O-(triphenylmethyl)-α-D-glucopyranoside] |  | 9 ± 0.1 mm | 36.43% | 33.33% |  |  |  | 9 ± 0.2 mm |  | 32.11% | 8 ± 0.5 mm | 
8 | CC[C@H]1OC(=O)[C@H](C)[C@@H](O[C@H]2C[C@@](C)(OC)[C@@H](O)[C@H](C)O2)[C@H](C)[C@@H](O[C@@H]2O[C@H](C)C[C@H](N(C)C)[C@H]2O)[C@](C)(O)C[C@@H](C)CN(C)[C@H](C)[C@@H](O)[C@]1(C)O [Azithromycin, reference compound] | **19 ± 0.5 mm | **17 ± 0.5 mm |  |  |  |  | **18 ± 0.5 mm | **17 ± 0.4 mm |  |  | **19 ± 0.6 mm | 
9 | CCCCCCCCCCCCCC(=O)O[C@@H]1[C@@H](OC(=O)CCCCCCCCCCCCC)[C@@H](OC)O[C@H](COC(c2ccccc2)(c2ccccc2)c2ccccc2)[C@H]1OC(=O)CCCCCCCCCCCCC [Compound 4, Methyl 2,3,4-tri-O-myristoyl-6-O-(triphenylmethyl)-α-D-glucopyranoside] | 9 ± 0.5 mm | 8 ± 0.2 mm | 31.92% |  |  |  |  |  |  | 47.64% | 10 ± 0.3 mm | 
